Data reported in ChEMBL document CHEMBL1145502, “Roxithromycin favorably modifies the initial phase of resistance against infection with macrolide-resistant Streptococcus pneumoniae in a murine pneumonia model” (Antimicrob Agents Chemother, 2007).
Values after ≈ are worked out from the molar mass of the structure shown. Active and inactive are the calls of the source. No cut-off for these calls is given here.

Assays:
Streptococcus pneumoniae [1] = test: Antimicrobial activity against drug-resistant Streptococcus pneumoniae NMU112 infected CBA/J mouse assessed as median survival time at 10 mg/kg, po relative to control; format: functional
Procedure, shortened: (§1)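 Male CBA/J mice, 3-4 weeks old, 28-30 g. Macrolide given by oral gavage in saline for 3 days; RXM, ERY and CLR twice daily at 12-h intervals, AZM once daily. Saline controls. 24 h after the last dose, mice were infected intratracheally with 5 × 10⁴ CFU NMU112 (erm(B)/mef(A)). Kaplan-Meier survival and median survival time, log rank test; 10 mice per group per experiment.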

Streptococcus pneumoniae [2] = test: Antimicrobial activity against Streptococcus pneumoniae NMU605; format: functional
Procedure, shortened: (§2)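 Broth microdilution MIC (NCCLS method) in Mueller-Hinton broth with 3% lysed horse blood; clinical isolates NMU605 (serotype 3) and NMUP45 (serotype 4).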

Streptococcus pneumoniae [3] = test: Antimicrobial activity against drug-resistant Streptococcus pneumoniae NMU112 infected CBA/J mouse assessed as median survival time at 5 mg/kg, po relative to control; format: functional; procedure, shortened: as §1
Streptococcus pneumoniae [4] = test: Inhibition of pneumococcal surface protein A production in Streptococcus pneumoniae NMU112 lysates at 5 ug/mL after 12 hrs by Western blot relative to control; format: functional, organism-based
Procedure, shortened: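 Strain NMU112 (5 × 10⁷ CFU/ml in THY) cultured 12 h at 37°C with drug. Sonicated whole-cell lysates run on SDS-PAGE and Western blotted; bands measured by densitometry as % of drug-free culture. Two cultures per dose, three experiments (n = 5–6).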

Streptococcus pneumoniae [5] = test: Antimicrobial activity against Streptococcus pneumoniae NMU112 infected in po dosed CBA/J mouse assessed as delaying in development of bacteremia […]; format: functional, organism-based
Streptococcus pneumoniae [6] = test: Antimicrobial activity against Streptococcus pneumoniae NMU112; format: functional
Procedure, shortened: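 Broth microdilution MIC per NCCLS in Mueller-Hinton broth with 3% lysed horse blood.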

Streptococcus pneumoniae [7] = test: Reduction of pneumolysin production in Streptococcus pneumoniae NMU112 lysates at 5 ug/mL after 12 hrs by Western blot relative to control; format: functional, organism-based
Procedure, shortened: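 NMU112 at 5 × 10⁷ CFU/ml in THY cultured with macrolide at 37°C for 12 h, then whole-cell sonicated lysates run on SDS-PAGE and immunoblotted for pneumolysin. Band densitometry as mean % of drug-free culture; two cultures per dose per experiment, three experiments.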

Streptococcus pneumoniae [8] = test: Reduction in Streptococcus pneumoniae NMU112 infection induced elevation in syndecan-1 shedding in po dosed CBA/J mouse bronchoalveolar lavage fluid relative to control; format: functional, organism-based; conditions: Lung
Procedure, shortened: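 Syndecan-1 ectodomains in 100 μl BALF measured by sandwich ELISA: 281-2 capture antibody, biotinylated 281-2 detection, streptavidin-HRP/TMB, read at 450 nm. Range 2.5–245 ng/ml. Three mice per time point, triplicate, three experiments.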

Mus musculus [9] = species on record: Mus musculus; test: Reduction of MMP7 expression level in UV rays killed Streptococcus pneumoniae NMU112 infected CBA/J mouse bronchoalveolar lavage fluid relative to control; format: functional, organism-based; conditions: Lung
Plasma [10] = test: Drug level in Streptococcus pneumoniae NMU112 infected CBA/J mouse plasma at 5 mg/kg/day, po after 24 hrs; format: ADME, organism-based; parameters: route oral; conditions: in vivo
Procedure, shortened: (§3)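 Oral gavage at 5 mg/kg/day (0.075 mg twice daily, six doses). Plasma and PBS lung homogenates were taken 24, 48 and 72 h after the last dose. Assayed by HPLC-electrochemical detection with an erythromycin internal standard; linear ranges 0.15–10.5 (plasma) and 0.4–11.8 μg/ml (lung). Five mice per time point; mean ± SD.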

Streptococcus pneumoniae [11] = test: Antimicrobial activity against Streptococcus pneumoniae NMU112 infected in po dosed CBA/J mouse bronchoalveolar lavage fluid assessed as reduction in number of colony forming units after 24 to 48 hrs relative to control; format: functional, organism-based; conditions: Lung
Procedure, shortened: (§4)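 CBA/J mice (28–30 g) dosed by oral gavage twice daily for 3 days, saline as control. Infected 24 h after the last dose with 5 × 10⁴ CFU via the oropharynx under light ketamine/xylazine anesthesia. Blood, lung homogenate and pooled BALF supernatant were plated on agar with 200 μg/ml ERY and incubated about 24 h at 37°C for CFU. Three mice per group per time point, three experiments.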

Streptococcus pneumoniae [12] = test: Inhibition of Streptococcus pneumoniae NMU112 infection-induced polymorphonuclear leukocytes infiltration in CBA/J mouse lung assessed as MPO activity after 12 hrs relative to control; format: functional, organism-based
Procedure, shortened: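 Lungs (n = 4 per group per time point) removed after blood collection, weighed and frozen, then assayed with an MPO kit. Activity given as units per mg protein.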

Streptococcus pneumoniae [13] = test: Reduction of pneumococcal surface protein A in Streptococcus pneumoniae NMU112 infected CBA/J mouse lung lysates after 48 hrs by Western blot relative to control; format: functional, organism-based
Procedure, shortened: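 Left-lung Triton X extract (1 mg protein) immunoprecipitated with anti-PspA on protein G beads, then run on SDS-12% PAGE and Western blotted. Densitometry given as % of control. Three mice per group per time point.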

Streptococcus pneumoniae [14] = test: Antimicrobial activity against Streptococcus pneumoniae NMUP45; format: functional; procedure, shortened: as §2
Lung [15] = test: Drug level in Streptococcus pneumoniae NMU112 infected CBA/J mouse lung tissue at 5 mg/kg/day, po after 48 hrs; format: ADME, organism-based; parameters: route oral; conditions: in vivo; procedure, shortened: as §3
Mus musculus [16] = species on record: Mus musculus; test: Reduction of polymorphonuclear leukocytes in UV rays killed Streptococcus pneumoniae NMU112 infected CBA/J mouse bronchoalveolar lavage fluid relative to control; format: functional, organism-based; conditions: Lung
Lung [17] = test: Drug level in Streptococcus pneumoniae NMU112 infected CBA/J mouse lung tissue at 5 mg/kg/day, po after 72 hrs; format: ADME, organism-based; parameters: route oral; conditions: in vivo; procedure, shortened: as §3
Streptococcus pneumoniae [18] = test: Antimicrobial activity against Streptococcus pneumoniae NMU112 infected in po dosed CBA/J mouse blood assessed as number of colony forming units after 7 days relative to control; format: functional; procedure, shortened: as §4
Lung [19] = test: Drug level in Streptococcus pneumoniae NMU112 infected CBA/J mouse lung tissue at 5 mg/kg/day, po after 24 hrs; format: ADME, organism-based; parameters: route oral; conditions: in vivo; procedure, shortened: as §3
Plasma [20] = test: Drug level in Streptococcus pneumoniae NMU112 infected CBA/J mouse plasma at 5 mg/kg/day, po after 72 hrs; format: ADME, organism-based; parameters: route oral; conditions: in vivo; procedure, shortened: as §3
Streptococcus pneumoniae [21] = test: Reduction in Streptococcus pneumoniae NMU112 infection-induced elevation in keratinocyte-derived chemokine level in po dosed CBA/J mouse lung after 12 hrs by sandwich ELISA relative to control; format: functional, organism-based
Procedure, shortened: (§5)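 Lung homogenate in lysis buffer with protease inhibitors, 30 min on ice, spun 12,000 × g 20 min at 4°C. KC or MCP-1 measured by sandwich ELISA, detection limit 2 pg/ml. Three mice per group per time point after infection with 5 × 10⁴ CFU, each sample in triplicate, two experiments.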

Streptococcus pneumoniae [22] = test: Antimicrobial activity against Streptococcus pneumoniae NMU605 infected CBA/J mouse assessed as animal survival at => 2.5 mg/kg, po relative to control; format: functional, organism-based; parameters: dose 2.5 mg/kg
Streptococcus pneumoniae [23] = test: Antimicrobial activity against drug-resistant Streptococcus pneumoniae NMU112 infected CBA/J mouse assessed as animal survival at 1.25 mg/kg, po; format: functional, organism-based; parameters: dose 1.25 mg/kg; procedure, shortened: as §1
Streptococcus pneumoniae [24] = test: Reduction in Streptococcus pneumoniae NMU112 infection-induced elevation in keratinocyte-derived chemokine level in po dosed CBA/J mouse bronchoalveolar lavage fluid after 8 hrs by sandwich ELISA relative to control; format: functional, organism-based; conditions: Lung
Streptococcus pneumoniae [25] = test: Antimicrobial activity against Streptococcus pneumoniae NMUP45 infected CBA/J mouse assessed as animal survival at => 5 mg/kg, po relative to control; format: functional, organism-based; parameters: dose 5 mg/kg
Streptococcus pneumoniae [26] = test: Antimicrobial activity against Streptococcus pneumoniae NMU112 infected in po dosed CBA/J mouse lungs assessed as reduction in number of colony forming units after 24 to 48 hr relative to control; format: functional, organism-based; procedure, shortened: as §4
Streptococcus pneumoniae [27] = test: Antimicrobial activity against Streptococcus pneumoniae NMU112 infected in po dosed CBA/J mouse blood assessed as number of colony forming units after 5 days relative to control; format: functional; procedure, shortened: as §4
Streptococcus pneumoniae [28] = test: Antimicrobial activity against Streptococcus pneumoniae NMU112 infected in po dosed CBA/J mouse blood assessed as number of colony forming units after 4 days relative to control; format: functional; procedure, shortened: as §4
Plasma [29] = test: Drug level in Streptococcus pneumoniae NMU112 infected CBA/J mouse plasma at 5 mg/kg/day, po after 48 hrs; format: ADME, organism-based; parameters: route oral; conditions: in vivo; procedure, shortened: as §3
Streptococcus pneumoniae [30] = test: Increase in Streptococcus pneumoniae NMU112 infection-induced reduction in MCP1 level in po dosed CBA/J mouse lung by sandwich ELISA relative to control
Streptococcus pneumoniae [31] = test: Increase in Streptococcus pneumoniae NMU112 infection-induced reduction in MCP1 level in po dosed CBA/J mouse lung after 12 to 36 hrs by sandwich ELISA relative to control; format: functional, organism-based; procedure, shortened: as §5
Streptococcus pneumoniae [32] = test: Inhibition of Streptococcus pneumoniae NMU112 induced MMP7 expression level in po dosed CBA/J mouse assessed as decrease in caseinolytic activity after 6 to 48 hrs relative to control; format: functional, organism-based
Procedure, shortened: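 Casein zymography on lung extract (100 μg protein) in 4–16% casein gels. The 19-kDa mature MMP-7 lysis band was scanned by densitometry and expressed as % of infected controls. Five to six mice per time point, three experiments.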

Streptococcus pneumoniae [33] = test: Antimicrobial activity against drug-resistant Streptococcus pneumoniae NMU112 infected CBA/J mouse assessed as median survival time at 7.5 mg/kg, po relative to control; format: functional; procedure, shortened: as §1
Streptococcus pneumoniae [34] = test: Reduction of pneumolysin production in Streptococcus pneumoniae NMU112 infected CBA/J mouse lung lysates after 48 hrs of infection by Western blot relative to control; format: functional, organism-based
Procedure, shortened: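 Left lungs (n, 3 per group per time point) homogenised in Tris-HCl pH 7.5 with NaCl and Triton X, then centrifuged. Extract (1 mg protein) immunoprecipitated with anti-PLY on protein G beads, run on SDS-12% PAGE and blotted. Band densitometry expressed as % of control mice after oral pretreatment and intratracheal NMU112 infection.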

Streptococcus pneumoniae [35] = test: Antimicrobial activity against Streptococcus pneumoniae NMU112 infected in po dosed CBA/J mouse blood assessed as number of colony forming units after 6 days relative to control; format: functional; procedure, shortened: as §4

CC[C@H]1OC(=O)[C@H](C)[C@@H](O[C@H]2C[C@@](C)(OC)[C@@H](O)[C@H](C)O2)[C@H](C)[C@@H](O[C@@H]2O[C@H](C)C[C@H](N(C)C)[C@H]2O)[C@](C)(O)C[C@@H](C)CN(C)[C@H](C)[C@@H](O)[C@]1(C)O [AZITHROMYCIN]
MST (Streptococcus pneumoniae [1]): 7.33 days
MIC (Streptococcus pneumoniae [2]): 0.125 µg/mL (≈ 0.167 µM)
MST (Streptococcus pneumoniae [3]): 5.84 days
Activity (Streptococcus pneumoniae [4]): Active
Activity (Streptococcus pneumoniae [5]): Active
MIC (Streptococcus pneumoniae [6]): ≥ 256 µg/mL
Activity (Streptococcus pneumoniae [7]): Active

CC[C@H]1OC(=O)[C@H](C)[C@@H](O[C@H]2C[C@@](C)(OC)[C@@H](O)[C@H](C)O2)[C@H](C)[C@@H](O[C@@H]2O[C@H](C)C[C@H](N(C)C)[C@H]2O)[C@](C)(O)C[C@@H](C)/C(=N\OCOCCOC)[C@H](C)[C@@H](O)[C@]1(C)O [ROXITHROMYCIN]
Activity (Streptococcus pneumoniae [8]): Active
MST (Streptococcus pneumoniae [1]): 6.6 days
MIC (Streptococcus pneumoniae [2]): 0.06 µg/mL (≈ 0.0717 µM)
Activity (Mus musculus [9]): Active
Concn (Plasma [10]): 3870 ng/mL
Activity (Streptococcus pneumoniae [11]): Active
Activity (Streptococcus pneumoniae [12]): Active
Activity (Streptococcus pneumoniae [13]): Active
MST (Streptococcus pneumoniae [3]): 5.8 days
Activity (Streptococcus pneumoniae [4]): inactive
MIC (Streptococcus pneumoniae [14]): 4 µg/mL (≈ 4.78 µM)
Concn (Lung [15]): 2870 ng/mL
Activity (Mus musculus [16]): Active
Concn (Lung [17]): 650 ng/mL
log10CFU/ml (Streptococcus pneumoniae [18]): >=5.11
MIC (Streptococcus pneumoniae [6]): ≥ 256 µg/mL
Concn (Lung [19]): 5220 ng/mL
Concn (Plasma [20]): 540 ng/mL
Activity (Streptococcus pneumoniae [21]): Active
Activity (Streptococcus pneumoniae [22]): Active
Activity (Streptococcus pneumoniae [23]): inactive
Activity (Streptococcus pneumoniae [24]): Active
Activity (Streptococcus pneumoniae [25]): Active
Activity (Streptococcus pneumoniae [26]): Active
log10CFU/ml (Streptococcus pneumoniae [27]): 3.68
log10CFU/ml (Streptococcus pneumoniae [28]): 2.14
Concn (Plasma [29]): 1360 ng/mL
Activity (Streptococcus pneumoniae [30]): Active
Activity (Streptococcus pneumoniae [31]): Active
Activity (Streptococcus pneumoniae [7]): inactive
Activity (Streptococcus pneumoniae [32]): Active
MST (Streptococcus pneumoniae [33]): 6.3 days
Activity (Streptococcus pneumoniae [34]): Active
log10CFU/ml (Streptococcus pneumoniae [35]): 4.27
